Measurements: ChEMBL document CHEMBL2150931, “Design, synthesis, and biological activity of a novel series of human sirtuin-2-selective inhibitors” (J Med Chem, 2012)

Legend:
[1] = molecular target: T1, Polyamine deacetylase HDAC10 (Homo sapiens, UniProt Q969S8); experiment: Inhibition of HDAC10
T1 sequence (Q969S8 whole entry): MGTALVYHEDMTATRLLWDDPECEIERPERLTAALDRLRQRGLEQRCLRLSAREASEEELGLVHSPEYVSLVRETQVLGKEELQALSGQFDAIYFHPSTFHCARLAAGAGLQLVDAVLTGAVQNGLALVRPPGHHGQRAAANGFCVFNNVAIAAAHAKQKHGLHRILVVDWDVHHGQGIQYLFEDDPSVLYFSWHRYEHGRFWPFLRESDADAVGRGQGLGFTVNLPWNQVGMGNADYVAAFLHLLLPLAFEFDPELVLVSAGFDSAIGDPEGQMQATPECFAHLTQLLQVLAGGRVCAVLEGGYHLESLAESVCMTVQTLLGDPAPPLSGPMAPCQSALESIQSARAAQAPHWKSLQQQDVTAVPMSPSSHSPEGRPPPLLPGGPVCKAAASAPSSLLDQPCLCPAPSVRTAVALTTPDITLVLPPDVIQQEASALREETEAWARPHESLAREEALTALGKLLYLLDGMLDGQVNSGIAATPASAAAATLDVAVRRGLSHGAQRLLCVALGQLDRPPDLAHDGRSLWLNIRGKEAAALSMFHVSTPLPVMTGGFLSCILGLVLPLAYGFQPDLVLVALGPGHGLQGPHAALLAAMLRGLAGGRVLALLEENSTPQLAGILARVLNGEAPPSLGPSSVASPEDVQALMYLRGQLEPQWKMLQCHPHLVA

[2] = molecular target: Histone deacetylase 4 (Homo sapiens, UniProt P56524); experiment: Inhibition of HDAC4
[3] = molecular target: T2, NAD-dependent protein deacetylase sirtuin-2 (Homo sapiens) (UniProt Q8IXJ6); experiment: Inhibition of SIRT2 in human HCT116 cells assessed as increase in acetylated alpha-tubulin after 8 hrs by Western blot analysis; assay type: cell-based; settings: HCT-116
T2 sequence (whole entry): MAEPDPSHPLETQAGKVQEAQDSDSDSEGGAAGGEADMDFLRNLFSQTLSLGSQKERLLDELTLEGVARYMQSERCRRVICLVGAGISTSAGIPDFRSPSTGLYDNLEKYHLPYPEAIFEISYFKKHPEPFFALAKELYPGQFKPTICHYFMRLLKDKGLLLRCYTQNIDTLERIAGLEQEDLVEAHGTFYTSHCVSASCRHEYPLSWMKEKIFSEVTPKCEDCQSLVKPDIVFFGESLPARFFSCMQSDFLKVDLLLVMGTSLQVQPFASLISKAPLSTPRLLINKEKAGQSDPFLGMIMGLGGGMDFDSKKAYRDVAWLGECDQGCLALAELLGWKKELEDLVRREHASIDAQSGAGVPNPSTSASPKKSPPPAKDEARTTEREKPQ
How it was run: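 HCT116 cells grown in McCoy's 5A with 10% FBS. 5×10⁵ cells exposed 8 h to compound at 1 or 10 μM, alongside 20 μM etoposide. SDS lysates equalized by Bradford assay and run on 15% SDS-PAGE, then blotted onto nitrocellulose. Blots probed overnight at 4 °C for acetyl-p53, p53, acetyl-α-tubulin and α-tubulin, and detected by ECL. Signal given as acetylated/total protein ratio.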

[4] = molecular target: T3, Histone deacetylase 7 (Homo sapiens, UniProt Q8WUI4); experiment: Inhibition of HDAC7
T3 sequence (Q8WUI4 whole entry): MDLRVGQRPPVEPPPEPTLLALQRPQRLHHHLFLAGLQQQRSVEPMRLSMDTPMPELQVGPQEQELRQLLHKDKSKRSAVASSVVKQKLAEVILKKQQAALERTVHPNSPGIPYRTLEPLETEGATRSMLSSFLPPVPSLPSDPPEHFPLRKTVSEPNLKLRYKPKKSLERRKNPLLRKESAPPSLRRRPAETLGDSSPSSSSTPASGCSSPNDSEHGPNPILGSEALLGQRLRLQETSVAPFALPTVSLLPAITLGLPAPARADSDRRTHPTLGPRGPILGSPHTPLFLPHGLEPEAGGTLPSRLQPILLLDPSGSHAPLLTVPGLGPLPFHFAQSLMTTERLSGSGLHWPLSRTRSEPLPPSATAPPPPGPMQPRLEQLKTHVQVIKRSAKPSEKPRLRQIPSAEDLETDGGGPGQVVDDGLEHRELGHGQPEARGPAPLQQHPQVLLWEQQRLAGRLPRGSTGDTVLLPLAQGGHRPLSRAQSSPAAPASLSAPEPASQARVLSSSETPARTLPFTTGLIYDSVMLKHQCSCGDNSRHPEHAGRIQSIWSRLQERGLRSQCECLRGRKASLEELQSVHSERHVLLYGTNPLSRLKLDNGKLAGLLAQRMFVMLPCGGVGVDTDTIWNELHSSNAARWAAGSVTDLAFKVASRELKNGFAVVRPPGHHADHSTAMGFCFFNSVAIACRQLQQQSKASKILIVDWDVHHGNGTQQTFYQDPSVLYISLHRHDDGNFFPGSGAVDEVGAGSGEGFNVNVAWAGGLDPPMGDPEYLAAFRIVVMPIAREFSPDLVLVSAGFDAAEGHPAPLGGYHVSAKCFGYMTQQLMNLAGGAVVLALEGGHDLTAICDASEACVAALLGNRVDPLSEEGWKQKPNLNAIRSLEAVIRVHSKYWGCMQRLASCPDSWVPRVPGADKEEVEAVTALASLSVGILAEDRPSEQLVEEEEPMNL

Sequence of Histone deacetylase 4 (P56524 whole entry): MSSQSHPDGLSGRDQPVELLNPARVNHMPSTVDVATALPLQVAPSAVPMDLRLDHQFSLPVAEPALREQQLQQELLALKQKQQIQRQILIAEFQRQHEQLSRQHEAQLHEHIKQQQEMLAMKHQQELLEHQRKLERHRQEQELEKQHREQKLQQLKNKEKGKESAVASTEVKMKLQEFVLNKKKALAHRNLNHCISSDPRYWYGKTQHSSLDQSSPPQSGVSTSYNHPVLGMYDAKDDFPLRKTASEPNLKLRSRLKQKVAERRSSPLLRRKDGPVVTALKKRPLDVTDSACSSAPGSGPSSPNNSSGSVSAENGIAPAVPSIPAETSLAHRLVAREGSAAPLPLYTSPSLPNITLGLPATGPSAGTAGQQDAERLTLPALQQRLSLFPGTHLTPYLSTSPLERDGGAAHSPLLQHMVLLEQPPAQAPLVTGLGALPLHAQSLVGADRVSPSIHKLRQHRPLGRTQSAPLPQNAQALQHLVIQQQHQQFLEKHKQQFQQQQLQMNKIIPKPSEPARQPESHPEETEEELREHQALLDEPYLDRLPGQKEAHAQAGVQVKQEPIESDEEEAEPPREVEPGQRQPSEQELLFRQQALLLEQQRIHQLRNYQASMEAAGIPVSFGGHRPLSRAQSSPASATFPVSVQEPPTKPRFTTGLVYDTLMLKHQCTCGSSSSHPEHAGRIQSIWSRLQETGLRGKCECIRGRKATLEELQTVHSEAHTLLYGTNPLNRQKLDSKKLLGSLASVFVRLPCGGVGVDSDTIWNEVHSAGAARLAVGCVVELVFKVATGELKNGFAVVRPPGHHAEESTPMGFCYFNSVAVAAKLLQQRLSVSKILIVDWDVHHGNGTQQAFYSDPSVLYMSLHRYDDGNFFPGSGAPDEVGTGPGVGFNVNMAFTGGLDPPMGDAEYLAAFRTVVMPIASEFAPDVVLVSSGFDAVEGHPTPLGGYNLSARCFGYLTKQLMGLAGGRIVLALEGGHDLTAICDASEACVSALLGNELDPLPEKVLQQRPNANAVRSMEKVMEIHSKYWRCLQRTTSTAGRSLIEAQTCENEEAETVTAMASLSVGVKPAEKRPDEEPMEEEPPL

IC50 [1]: > 30 µM
IC50 [2]: > 30 µM
inhibition [3]: Dose-dependent effect
IC50 [4]: > 30 µM
Compound: NC(=O)c1ccccc1Nc1cccc(OCCc2ccccc2)c1
